The text below walks through data of the array DNA melting data of Ke et al. (doi:10.1101/2024.01.08.574731).

A short description of data set [1]: folding enthalpy; higher = less favourable; fluorescence melt of hairpins on a sequencing array, two-state fit. The note with it: sodium 0.088 M. In short, it runs like this: (§1)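 Folding enthalpy and melting temperature come from bootstrapped two-state fits to Cy3 fluorescence of library hairpins carrying annealed Cy3 and quencher oligos on a sequenced MiSeq flow cell. Imaging was done in 50 mM Na-HEPES pH 8.0, 25 mM NaCl, stepping by 2.5 °C up to 60 °C, and signals were normalised to pre-quench Cy3 and to control constructs. Results of four replicates were combined by inverse variance, and fitted temperatures were raised by 9.35 °C to match UV melts.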

Data set [2] is described as follows: melting temperature; fluorescence melt of hairpins on a sequencing array, two-state fit, raised by 9.35 °C to match UV melts. Particulars: sodium 0.088 M. In short, it runs like this:
as §1

As to GACAACGAAAGTTCGTC ((((((....))).))), the folding enthalpy in data set [1] is -21 kcal/mol. Further, in data set [2], the Tm was 42.6 °C.
In the case of GACAACGAAAGTTGTC ((((((....)))))), the folding enthalpy in data set [1] is -24.8 kcal/mol. Also, in data set [2], the Tm came out at 67.9 °C.
Taken in the same sequence, the figures for GACAACGAAAGTTTAGTC ((((((....)))..))) were -16 kcal/mol and 30.4 °C.
Taken in the same sequence, the figures for GACAACGAAAGTTTGGTC ((((((....)))..))) were -16.4 kcal/mol and 32.9 °C.
On to GACAACGAAAGTTTTGTC ((((((....)))..))), for which the folding enthalpy in data set [1] was -24.7 kcal/mol. In addition, the Tm in data set [2] was 31.8 °C.
Taken in the same sequence, the figures for GACAACGGAAACGTCGTC (((.(((....))).))) were -29.5 kcal/mol and 43.4 °C.
Taken in the same sequence, the figures for GACAACGGAAACGTTGCC (.(((((....))))).) were -17.4 kcal/mol and 44.9 °C.
In the same order, the values of GACAAGCGAAAGCTCGTC (((.(((....))).))) are -21 kcal/mol and 49.3 °C.
For the sequence GACAAGGGAAACTTTGTC (((((.(....).))))), the folding enthalpy in data set [1] is -27.1 kcal/mol. For the same sequence, in data set [2], the Tm stood at 36.9 °C.
In the same order, the values of GACAATGCGAAAGCAGTC (((..(((....)))))) are -14 kcal/mol and 40.4 °C.
Regarding GACAATGGAAACATCGTC (((.(((....))).))), the folding enthalpy in data set [1] is -26.4 kcal/mol. Also, the Tm in data set [2] amounted to 32.5 °C.
In the same order, the values of GACACCGAAAGGTAGTC ((((((....))).))) are -22.5 kcal/mol and 50.1 °C.
Taken in the same sequence, the figures for GACACCGAAAGGTCCGTC ((((((....)))..))) were -16.9 kcal/mol and 31.4 °C.
Taken in the same sequence, the figures for GACACCGAAAGGTGGTC ((((((....))).))) were -12.8 kcal/mol and 55.6 °C.
Regarding GACACCGAAAGGTGTGTC ((((((....)))..))), in data set [1], the folding enthalpy was -11.3 kcal/mol. For the same sequence, in data set [2], the Tm was 61.6 °C.
In the same order, the values of GACACCGAAAGGTTGTC ((((((....))).))) are -25.3 kcal/mol and 53.2 °C.
Regarding GACACGGAAACGTGTC ((((((....)))))), the folding enthalpy in data set [1] was -34.9 kcal/mol. Moreover, in data set [2], the Tm is 67.7 °C.
Taken in the same sequence, the figures for GACACGGGAAACCGCATC ((..(((....)))..)) were -11.1 kcal/mol and 20.4 °C.
In the same order, the values of GACACTGCGAAAGCAGTC (((..(((....)))))) are -8.12 kcal/mol and 31.4 °C.
Take GACAGACGAAAGTCCGTC (((.(((....))).))): the folding enthalpy in data set [1] was -26 kcal/mol. The Tm in data set [2] turned out to be 47.5 °C.
Turning to GACAGAGAAATCTGTC ((((((....)))))), the folding enthalpy in data set [1] was -33.2 kcal/mol. In data set [2], the Tm was 50.9 °C.
In the same order, the values of GACAGAGGAAACTCTGCC (.(((((....))))).) are -15.5 kcal/mol and 41.9 °C.
Taken in the same sequence, the figures for GACAGAGGAAACTCTGTC (((((((....))))))) were -41.3 kcal/mol and 60.6 °C.
In the same order, the values of GACAGAGGAAACTTTGTC ((((.((....)).)))) are -25.3 kcal/mol and 36.7 °C.
Take GACAGCACGAAAGTGGTC (((..(((....)))))): the folding enthalpy in data set [1] was -13.7 kcal/mol. The Tm in data set [2] was determined as 36 °C.
Taken in the same sequence, the figures for GACAGCCGAAAGGCAGTC (((.(((....))).))) were -22.5 kcal/mol and 60.1 °C.
In the same order, the values of GACAGCCGAAAGGCCGTC (((.(((....))).))) are -18.7 kcal/mol and 55 °C.
Take GACAGCGAAAGCTGCGTC ((((((....)))..))): in data set [1], the folding enthalpy was -10.1 kcal/mol. In addition, in data set [2], the Tm was 48 °C.
In the same order, the values of GACAGCGAAAGCTTGTC ((((((....))).))) are -22 kcal/mol and 52.6 °C.
Taken in the same sequence, the figures for GACAGCGGAAACGCTGCC (.(((((....))))).) were -11.5 kcal/mol and 52.6 °C.
Taken in the same sequence, the figures for GACAGTGGAAACACCATC ((..(((....)))..)) were -10.3 kcal/mol and 19.9 °C.
As for GACATAACGAAAGTTGTC (((..(((....)))))), the folding enthalpy in data set [1] is -25 kcal/mol. The Tm in data set [2] turned out to be 37.4 °C.
Taken in the same sequence, the figures for GACATACGAAAGTAGGTC (((.(((....))).))) were -39.1 kcal/mol and 52.7 °C.
Taken in the same sequence, the figures for GACATAGAAATATGTC ((((((....)))))) were -30 kcal/mol and 45.5 °C.
Taken in the same sequence, the figures for GACATCCGAAAGGAAGTC (((.(((....))).))) were -36.6 kcal/mol and 48.8 °C.
Regarding GACATCGAAAGATGTC ((((((....)))))), the folding enthalpy in data set [1] was -39.7 kcal/mol. The Tm in data set [2] was determined as 64.4 °C.
Taken in the same sequence, the figures for GACATCGGAAACGATATC ((.((((....)))).)) were -21.9 kcal/mol and 31.6 °C.
In the case of GACATCGGAAACGATGTC (((((((....))))))), the folding enthalpy in data set [1] was -44 kcal/mol. For the same sequence, the Tm in data set [2] is 66.6 °C.
Take GACATGCGAAAGCAAGTC (((.(((....))).))): the folding enthalpy in data set [1] is -25.5 kcal/mol. Besides, the Tm in data set [2] worked out at 53.3 °C.
Taken in the same sequence, the figures for GACCAACGAAAGTTAGTC (((.(((....))).))) were -26 kcal/mol and 38.8 °C.
Taken in the same sequence, the figures for GACCAAGGAAACCTGGTC (((((.(....).))))) were -33.4 kcal/mol and 47.2 °C.
In the same order, the values of GACCACGAAAGTGACGTC ((((((....)))..))) are -16.5 kcal/mol and 37.5 °C.
Consider GACCACGAAAGTGTAGTC ((((((....)))..))), for which, in data set [1], the folding enthalpy is -18.6 kcal/mol. The Tm in data set [2] was 41.1 °C.
Turning to GACCACGAAAGTGTTGTC ((((((....)))..))), the folding enthalpy in data set [1] is -18.7 kcal/mol. Also, the Tm in data set [2] amounted to 34.4 °C.
Turning to GACCACGGAAACACGGTC ((((..(....)..)))), the folding enthalpy in data set [1] was -30.3 kcal/mol. In data set [2], the Tm worked out at 35.3 °C.
In the same order, the values of GACCAGCGAAAGCTTGTC (((.(((....))).))) are -24 kcal/mol and 47.8 °C.
Taken in the same sequence, the figures for GACCAGGGAAACCTGGTC (((((((....))))))) were -34.4 kcal/mol and 67.5 °C.
Taken in the same sequence, the figures for GACCATGAAAATGGTC ((((((....)))))) were -36.9 kcal/mol and 61.8 °C.
With GACCCACGAAAGTGTGTC (((.(((....))).))), in data set [1], the folding enthalpy was -27.4 kcal/mol. Besides, in data set [2], the Tm stood at 48.9 °C.
Taken in the same sequence, the figures for GACCCAGGAAACCGGGTC (((((.(....).))))) were -32.8 kcal/mol and 52.9 °C.
Taken in the same sequence, the figures for GACCCCGAAAGGGACGTC ((((((....)))..))) were -17 kcal/mol and 40.4 °C.
Taken in the same sequence, the figures for GACCCCGAAAGGGCGGTC ((((((....)))..))) were -17.2 kcal/mol and 45.9 °C.
For the sequence GACCCCGAAAGGGCGTC ((((((....))).))), the folding enthalpy in data set [1] was -36.6 kcal/mol. For the same sequence, the Tm in data set [2] is 56.7 °C.
Taken in the same sequence, the figures for GACCCCGGAAACGGGACC (..((((....))))..) were -8.3 kcal/mol and 28.1 °C.
In the same order, the values of GACCCGCGAAAGCGTGTC (((.(((....))).))) are -24 kcal/mol and 52.6 °C.
In the same order, the values of GACCCGGGAAACCGGATC ((.((((....)))).)) are -16.3 kcal/mol and 43.2 °C.
Turning to GACCCTACGAAAGTAGTC (((..(((....)))))), the folding enthalpy in data set [1] was -11.3 kcal/mol. Moreover, the Tm in data set [2] was 28 °C.
Taken in the same sequence, the figures for GACCCTGGAAACAGGATC ((.((((....)))).)) were -21.8 kcal/mol and 37.6 °C.
Taken in the same sequence, the figures for GACCGAACGAAAGTTGTC (((..(((....)))))) were -17 kcal/mol and 29.5 °C.
In the same order, the values of GACCGACGAAAGTCGTC (((.(((....)))))) are -10.6 kcal/mol and 45 °C.
Turning to GACCGAGAAATCGGTC ((((((....)))))), the folding enthalpy in data set [1] was -34.4 kcal/mol. Further, the Tm in data set [2] was found to be 59.6 °C.
In the same order, the values of GACCGCGAAAGCGCGTC ((((((....))).))) are -21 kcal/mol and 63.1 °C.
Taken in the same sequence, the figures for GACCGCGAAAGCGTCGTC ((((((....)))..))) were -13.5 kcal/mol and 53.1 °C.
Taken in the same sequence, the figures for GACCGCGGAAACGCGGCC (.(((((....))))).) were -10.1 kcal/mol and 52.5 °C.
In the case of GACCGGCGAAAGCCAGTC (((.(((....))).))), the folding enthalpy in data set [1] was -20.2 kcal/mol. The Tm in data set [2] came out at 50.7 °C.
Taken in the same sequence, the figures for GACCGGGGAAACCCGACC (..((((....))))..) were -11.4 kcal/mol and 30 °C.
In the same order, the values of GACCGTCCGAAAGGAGTC (((..(((....)))))) are -11.8 kcal/mol and 28.6 °C.
Taken in the same sequence, the figures for GACCGTGGAAACACGGCC (.(((((....))))).) were -13.2 kcal/mol and 50.9 °C.
Take GACCTACGAAAGTATGTC (((.(((....))).))): the folding enthalpy in data set [1] is -33.4 kcal/mol. Further, in data set [2], the Tm amounted to 41 °C.
GACCTAGGAAACCAGGTC (((((.(....).))))): the folding enthalpy in data set [1] was -35.3 kcal/mol. Moreover, the Tm in data set [2] came out at 45 °C.
For GACCTAGGAAACTAGGTC (((((((....))))))), the folding enthalpy in data set [1] is -42 kcal/mol. For the same sequence, in data set [2], the Tm amounted to 60.5 °C.
Taken in the same sequence, the figures for GACCTGAAAAGGTC (((((....))))) were -27.9 kcal/mol and 59 °C.
Taken in the same sequence, the figures for GACCTGCGAAAGCAGTC (((.(((....)))))) were -12.2 kcal/mol and 48.5 °C.
